According to the array DNA melting data of Ke et al. (doi:10.1101/2024.01.08.574731):

What was measured:
[1] = folding enthalpy; higher = less favourable; fluorescence melt of hairpins on a sequencing array, two-state fit; settings: sodium 0.088 M
Method in brief: (§1)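 To match UV melts, fitted temperatures were raised by 9.35 °C. These fits were bootstrapped two-state models that gave melting temperature and folding enthalpy, combined by inverse variance over four replicates. The input was normalised Cy3 fluorescence of library hairpins with annealed Cy3 and quencher oligos on a sequenced MiSeq flow cell, imaged in 50 mM Na-HEPES pH 8.0, 25 mM NaCl in 2.5 °C steps up to 60 °C.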

[2] = melting temperature; fluorescence melt of hairpins on a sequencing array, two-state fit, raised by 9.35 °C to match UV melts; settings: sodium 0.088 M
Method in brief: as §1

Sequence	folding enthalpy [1] [kcal/mol]	Tm [2] [°C]
GCCCCGCGAAAGCGTGGC (((.(((....))).)))	-25.4	67.4
GCTCGGGGAAACCTGGGC ((.(.((....)).).))	-18.5	45.9
GGCCTGGGAAACCGGGCC ((((.((....)).))))	-30.6	66.3
GATCCGGTCCCGGATC ((((((....))))))	-35.4	65.3
GATCGACGGTTCGATC ((((((....))))))	-39.6	50.7
GATCTGAAAACAGATC ((((((....))))))	-27.5	42.8
GATCCACTGATGGATC ((((((....))))))	-38.5	50.4
GATCAGCACACTGATC ((((((....))))))	-32.3	53.4
GATCACTAAAGTGATC ((((((....))))))	-38.6	54.5
GATCCCGTTGGGGATC ((((((....))))))	-42.4	64.7
GTTAACCGAAAGGTAAAC (((.(((....))).)))	-25.2	41.9
GTTACCGGAAACGGTAAC (((((((....)))))))	-42.4	63.2
GCGGGCGAAAGCCATCGC ((((((....)))..)))	-21.1	52.8
GAGCACACGAAAGTGCTC (((..(((....))))))	-33.4	57.8
GCAGAGCGAAAGCCCTGC ((((.((....)).))))	-29.1	63.2
GAAGACGAAAGTCCTTC ((((((....))).)))	-20.8	39.2
GATCATTTTTATGATC ((((((....))))))	-40	49.1
GCCCACGAAAGTGTGGGC ((((((....)))..)))	-31.5	68
GAAGAAGGAAACTTCTTC (((((((....)))))))	-48.8	50.6
GCCTTGCGAAAGCCCGGC (((..((....))..)))	-23.2	41.8
GACGGAGGAAACTCCGTC (((((((....)))))))	-36.1	67.8
GCGTAGCGAAAGCTAGGC ((.((((....)))).))	-20.9	59.6
GATGCTGGAAACAGCACC (.(((((....))))).)	-14.4	39.4

Sequence	folding enthalpy [1] [kcal/mol]	Tm [2] [°C]
GCCGCCGAAAGGCACGGC ((((((....)))..)))	-16.7	62.6
GTTGATCGAAAGATGAAC (((.(((....))).)))	-24.1	37.1
GAGGCCGAAAGGCTCTC ((((((....))).)))	-17.9	54.7
GCACTGCGAAAGCACGGC ((..(((....)))..))	-17.6	38.4
GTGGGCGAAAGCCTCCAC ((((((....)))..)))	-11.7	37.6
GGTCTACGAAAGTAAACC (((.(((....))).)))	-26.2	39.3
GGGCGTCGAAAGACTCCC (((.(((....))).)))	-38.3	53.9
GAGTCCCGAAAGGGGCTC (((.(((....))).)))	-28.9	69.2
GCAGCCGAAAGGCGGTGC ((((((....)))..)))	-15	57.1
GATCCAAATATGGATC ((((((....))))))	-34.1	49.4
CCCTGGAAACAGGG (((((....)))))	-20	56.9
GCGAACGAAAGTTCCGC ((((((....))).)))	-29.9	54
AGAACCCGAAAGGCTTCT ((((.((....)).))))	-17.7	33.6
GTTTTCGAAAGAAAAAC ((((((....))).)))	-15.8	39.2
GCTATTGGAAACAGTAGC ((((.((....)).))))	-30	42.9
GACACCGAAAGGTTAGTC ((((((....)))..)))	-20.4	37.5
GCTTGCGAAAGCAAAGC ((((((....))).)))	-22.8	61.4
GGTACTGGAAACGGTACC (((((.(....).)))))	-40.9	50.4
GATCAAAATGTTGATC ((((((....))))))	-28.1	38.4
GATCTTCCCAAGATC ((((((...))))))	-37.6	45.8
GATCACGGTTGTGATC ((((((....))))))	-31.2	61
GCTGCGCGAAAGCGACGC ((..(((....)))..))	-19.4	56
GATCTTTTCAAGATC ((((((...))))))	-36.3	47.7

Sequence	folding enthalpy [1] [kcal/mol]	Tm [2] [°C]
GATATCCCGAAAGGGATC (((..(((....))))))	-8.05	32.5
GATCGAAAAGTCGATC ((((((....))))))	-28.5	45.9
GTCAGTCCGAAAGGAGAC (((..(((....))))))	-15.6	33.2
GCTACAGGAAACCGTAGC (((((.(....).)))))	-31.6	47.7
GAGCAACGAAAGTTTCTC (((.(((....))).)))	-26.3	37
CGGACGGAAACGTGACCG ((((((....)))..)))	-25	38.3
GACCACCCGAAAGGGGTC (((..(((....))))))	-13.1	46.5
GCAGCCGGAAACGGCCAC (..((((....))))..)	-9.09	36.2
GCTCCGCGAAAGCGCGGC ((..(((....)))..))	-11.9	44.8
GATCTTACACAAGATC ((((((....))))))	-28.2	42.7
GATCTTAGATAAGATC ((((((....))))))	-42.7	41.8
GGGTTATCGAAAGATCCC (((..(((....))))))	-24.3	34.9
GATCCCCGCGGGGATC ((((((....))))))	-38.8	67.4
GATCTTCCCAAAGATC ((((((....))))))	-32.6	45.5
GCTACCGAAAGGTGGAGC ((((((....)))..)))	-15.3	41.3
GGTCGAGGAAACTTGGCC ((.(.((....)).).))	-25.3	42.4
GATCCCCTTAGGGATC ((((((....))))))	-45	63.2
GTTACGGCGAAAGCCAAC (((..(((....))))))	-8.79	25
GATCACGAAAGTGTGATC ((((((....)))..)))	-27	47.9
GATCCTAGTAAGGATC ((((((....))))))	-41.1	52.2
GCGAGTCGAAAGACCGC (((.(((....))))))	-35.1	66.8
GCTTTGGGAAACTGAAGC ((((..(....)..))))	-31.6	35.2
GGGCTCGAAAGAGGGCCC ((((((....)))..)))	-39.4	54.6

Sequence	folding enthalpy [1] [kcal/mol]	Tm [2] [°C]
GCTTCCGAAAGGAAAGC ((((((....))).)))	-38.7	54.3
GGGATCGAAAGATGCCCC ((((((....)))..)))	-15	49.2
GCGCCCGGAAACGGGCAC (.(((((....))))).)	-9.09	55.4
GCAGCTGGAAACAGCCAC (..((((....))))..)	-10.6	31
GATCTTGGAAACAGGATC ((((.((....)).))))	-28.6	39.1
GCCGATCGAAAGATTGGC (((.(((....))).)))	-45.5	61.1
GCATTAGGAAACTAATGC (((((((....)))))))	-44.6	55.6
GATCAATCTGTTGATC ((((((....))))))	-35.1	45.6
GGGGAGCGAAAGCTGCCC (((.(((....))).)))	-23.8	68.8
GCATTGGGAAACTAATGC (((((.(....).)))))	-32.6	46.7
GTTGCTCGAAAGAGAAC (((.(((....))))))	-20.2	34.4
GATCAATCGTTTGATC ((((((....))))))	-33.8	45.7
GATGCCGAAAGGCTATC ((((((....))).)))	-13.1	43.4
GATCTCCGGGAGATC ((((((...))))))	-39.7	52.8
GCCACCGAAAGGTAGGC ((((((....))).)))	-32.2	62.7
GGTGGAGGAAACCCCACC (((((.(....).)))))	-43.6	51.1
GCTCAACGAAAGTTAAGC (((.(((....))).)))	-26.4	42
GTCTGGGGAAACCCAGAC (((((((....)))))))	-37.6	68.5
GATCGCTGCCGCGATC ((((((....))))))	-32.8	67.3
GCAGCGCGAAAGCCCCGC ((.(.((....)).).))	-9.42	37
GAGGGTACGAAAGTACTC (((..(((....))))))	-11.9	36.9
GTAGCCGAAAGGCCATAC ((((((....)))..)))	-8.17	22.3
GCTCTCGGAAACGAGAAC (.(((((....))))).)	-16	41.8
